Laboratory results as given in ChEMBL document CHEMBL3774372, “Design, physico-chemical properties and biological evaluation of some new N-[(phenoxy)alkyl]- and N-{2-[2-(phenoxy)ethoxy]ethyl}aminoalkanols as anticonvulsant agents” (Bioorg Med Chem, 2016).
Activity calls are given as the source filed them. The calls are words filed in the database; no cut-off is given here.

Experiments:
[1] = molecular target: Small conductance calcium-activated potassium channel (Rattus norvegicus) (UniProt P70604+P70606+P70605); assay: Displacement of [125I]apamin from rat cerebral cortex small conductance calcium-activated potassium channel at 10^-5 M; assay type: tissue-based
Summary of the method: (§1)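 Radioligand binding screen run at a single test concentration of 10^-5 M. Each target used its stated receptor source (human recombinant CHO or HEK-293 cells, endogenous cell lines, or rat tissue membranes) with the listed radioligand.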

Rattus norvegicus [2] = assay: Anticonvulsant activity in rat assessed as protection against maximal electric shock-induced seizures at 30 mg/kg, po measured after 4 hrs; assay type: functional, organism-based
Summary of the method: (§2)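 Rats dosed ip or orally as 0.5% methylcellulose suspension; maximal electroshock at listed time. Protection = abolition of hindlimb tonic extension; 4 rats per group, scored protected/tested.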

Mus musculus [3] = assay: Anticonvulsant activity in mouse assessed as protection against maximal electric shock-induced seizures at 10 mg/kg, ip measured after 0.5 hrs; assay type: functional, organism-based
Summary of the method: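 Mice dosed ip with suspension in 0.5% methylcellulose; maximal electroshock applied at the listed time after dosing. Protection = abolition of hindlimb tonic extension component of seizure; reported as animals protected/animals tested.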

Mus musculus [4] = assay: Anticonvulsant activity in mouse assessed as protection against 6 Hz psychomotor seizure at 40 mg/kg, ip after 0.5 hrs; assay type: functional, organism-based
Summary of the method: (§3)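 Suspension in 0.5% methylcellulose given ip to mice; corneal stimulation with 0.2 ms monopolar rectangular pulses at 6 Hz for 3 s from a constant current device, mice restrained then released to observation cage. Protected if normal exploratory behaviour resumed within 10 s of stimulation. Scored as protected/tested, 4 mice per group.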

Rattus norvegicus [5] = assay: Anticonvulsant activity in rat assessed as protection against maximal electric shock-induced seizures at 30 mg/kg, ip measured after 4 hrs; assay type: functional, organism-based; summary of the method: as §2
Mus musculus [6] = assay: Tmax in CD1 mouse plasma at 12.92 mg/kg, ig measured up to 240 mins by LC/ESI-MS/MS analysis; assay type: ADME, organism-based; conditions: in vivo, po, 4 h
[7] = Ratio of drug level in brain to plasma in CD1 mouse at 12.92 mg/kg, ig administered as single dose measured after 120 mins by LC/ESI-MS/MS analysis; assay type: ADME, organism-based; conditions: brain and plasma, po, read-out: BPR
[8] = MRT in CD1 mouse plasma at 12.92 mg/kg, ig measured up to 240 mins by LC/ESI-MS/MS analysis; assay type: ADME, organism-based; conditions: po
[9] = Ratio of drug level in brain to plasma in CD1 mouse at 12.92 mg/kg, ig administered as single dose measured after 30 mins by LC/ESI-MS/MS analysis; assay type: ADME, organism-based; conditions: brain and plasma, po, read-out: BPR
[10] = AUC (0 to infinity) in CD1 mouse brain at 1 mg/kg, iv measured up to 240 mins by LC/ESI-MS/MS analysis; assay type: ADME, organism-based; set-up: dose 1 mg/kg, route intravenous, time infinity
Mus musculus [11] = assay: Anticonvulsant activity in ip dosed mouse assessed as protection against maximal electric shock-induced seizures measured after […]; assay type: functional
Mus musculus [12] = assay: AUC (0 to infinity) in CD1 mouse plasma at 1 mg/kg, iv measured up to 240 mins by LC/ESI-MS/MS analysis; assay type: ADME, organism-based; set-up: dose 1 mg/kg, time infinity, route intravenous; conditions: in vivo, 4 h
[13] = AUC (0 to infinity) in CD1 mouse brain at 12.92 mg/kg, ip measured up to 240 mins by LC/ESI-MS/MS analysis; assay type: ADME, organism-based; set-up: dose 12.92 mg/kg, route intraperitoneal, time infinity
Mus musculus [14] = assay: Half life in CD1 mouse plasma at 12.92 mg/kg, ig measured up to 240 mins by LC/ESI-MS/MS analysis; assay type: ADME, organism-based; conditions: in vivo, po, 4 h
Mus musculus [15] = assay: Cmax in CD1 mouse plasma at 12.92 mg/kg, ig measured up to 240 mins by LC/ESI-MS/MS analysis; assay type: ADME, organism-based; set-up: dose 12.92 mg/kg, route […]; conditions: in vivo, po, 4 h
in vitro = conditions: mouse, liver microsomes
Mus musculus [16] = assay: AUMC (0 to infinity) in CD1 mouse plasma at 1 mg/kg, iv measured up to 240 mins by LC/ESI-MS/MS analysis; assay type: ADME, organism-based; conditions: in vivo, 4 h
Summary of the method: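 Male CD1 mice fasted overnight, single iv dose 1 mg/kg; sampled at 0, 5, 15, 30, 60, 120 and 240 min (one sample per mouse, four mice per time), under ketamine/xylazine. Heparinized plasma quantified by validated LC/ESI-MS/MS; non-compartmental moment method; AUMC extrapolated to infinity using terminal rate constant from log-linear regression.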

[17] = Absolute bioavailability in CD1 mouse plasma at 12.92 mg/kg, ip measured up to 240 mins by LC/ESI-MS/MS analysis; assay type: ADME, organism-based
[18] = MRT in CD1 mouse brain at 12.92 mg/kg, ip measured up to 240 mins by LC/ESI-MS/MS analysis; assay type: ADME, organism-based
[19] = Ratio of drug level in brain to plasma in CD1 mouse at 12.92 mg/kg, ip administered as single dose measured after 240 mins by LC/ESI-MS/MS analysis; assay type: ADME, organism-based; conditions: brain and plasma, read-out: BPR
Mus musculus [20] = assay: Neurotoxicity in mouse at 100 mg/kg, ip after 0.5 hrs by rotarod test; assay type: toxicity, organism-based; conditions: in vivo
Summary of the method: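 Mice were dosed ip with compound suspended in 0.5% methylcellulose. Rotarod: a 1 in. knurled rod turning at 6 rpm. Neurotoxicity was scored as failure to stay on the rod for at least 1 min in each of three trials. Results are given as the number of animals affected out of the number tested.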

Vibrio harveyi = assay: Mutagenicity in Vibrio harveyi BB7X assessed as number of colonies after 48 hrs (reference value: 15 to 16 no_unit); assay type: ADME, organism-based; conditions: in vivo
Summary of the method: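 Vibrio harveyi mutagenicity test: test compound was added to exponentially growing cultures (A600 = 0.1, 30 °C) and grown to OD600 0.3–0.4. Then 5 × 10^6 cells were plated on BOSS agar with neomycin (final 100 µg/mL) and incubated 48 h at 30 °C. Neomycin-resistant colonies were counted. Triplicate; controls were water, DMSO and NQNO 40 ng/mL.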

[21] = Ratio of drug level in brain to plasma in CD1 mouse at 12.92 mg/kg, ip administered as single dose measured after 5 mins by LC/ESI-MS/MS analysis; assay type: ADME, organism-based; conditions: brain and plasma, read-out: BPR
[22] = MRT in CD1 mouse brain at 12.92 mg/kg, ig measured up to 240 mins by LC/ESI-MS/MS analysis; assay type: ADME, organism-based; conditions: po
Mus musculus [23] = assay: Anticonvulsant activity in mouse assessed as protection against 6 Hz psychomotor seizure at 50 mg/kg, ip after 2 hrs; assay type: functional, organism-based; summary of the method: as §3
Rattus norvegicus [24] = assay: Anticonvulsant activity in pilocarpine-induced status epilepticus Sprague-Dawley rat model at 100 mg/kg, ip after 4 hrs during post stage 3 seizure; assay type: functional, organism-based
Summary of the method: (§4)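 Rats given pilocarpine 50 mg/kg ip and observed to first convulsive seizure (Racine stage 3–5, time zero); test drug then given ip in 0.5% methylcellulose. Efficacy = halting further stage 3–5 convulsive seizures; scored protected/tested, time after first stage 3 seizure.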

Rattus norvegicus [25] = assay: Anticonvulsant activity in pilocarpine-induced status epilepticus Sprague-Dawley rat model at 100 mg/kg, ip after 0.5 hrs during post stage 3 seizure; assay type: functional, organism-based; summary of the method: as §4
[26] = molecular target: Neurotensin receptor type 1 (Homo sapiens) (UniProt P30989); assay: Displacement of [125I]Tyr3-neurotensin from human recombinant NT1 receptor expressed in CHO cells at 10^-5 M; assay type: cell-based; summary of the method: as §1
Chain of Neurotensin receptor type 1 (Homo sapiens) (P30989 whole entry): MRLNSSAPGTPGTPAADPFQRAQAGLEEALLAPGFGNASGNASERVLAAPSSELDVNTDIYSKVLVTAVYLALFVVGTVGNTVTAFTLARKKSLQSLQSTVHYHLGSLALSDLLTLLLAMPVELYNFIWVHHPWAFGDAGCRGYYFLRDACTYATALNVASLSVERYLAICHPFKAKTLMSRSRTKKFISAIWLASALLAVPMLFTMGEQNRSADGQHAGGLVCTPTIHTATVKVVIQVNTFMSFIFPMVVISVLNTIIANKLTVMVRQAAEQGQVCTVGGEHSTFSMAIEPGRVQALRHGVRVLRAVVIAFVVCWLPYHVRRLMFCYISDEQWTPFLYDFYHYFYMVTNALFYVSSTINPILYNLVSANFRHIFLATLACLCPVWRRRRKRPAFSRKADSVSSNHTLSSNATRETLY

Mus musculus [27] = assay: Anticonvulsant activity in mouse assessed as protection against 6 Hz psychomotor seizure at 50 mg/kg, ip after 0.5 hrs; assay type: functional, organism-based; summary of the method: as §3

SMILES: Cc1cccc(C)c1OCCOCCN[C@@H](C)CO
- inhibition [1]: -0.9%
- Activity (Rattus norvegicus [2]): inactive
- Activity (Mus musculus [3]): inactive
- Activity (Mus musculus [4]): Active
- Activity (Rattus norvegicus [5]): inactive

SMILES: Cc1cccc(C)c1OCCOCCN[C@H](C)CO.Cl
- Tmax (Mus musculus [6]): 5 min
- Kp at 2 h [7]: 3.18
- MRT [8]: 40.3 min
- Kp at 0.5 h [9]: 2.12
- AUC(0-inf) [10]: 5150 ng·h/mL
- ED50 (Mus musculus [11]): 12.9 mg/kg
- AUC (Mus musculus [12]): 1030 ng·h/mL
- AUC(0-inf) [13]: 2160 ng·h/mL
- t1/2 (Mus musculus [14]): 29.1 min
- Cmax (Mus musculus [15]): 950 ng/mL
- microsomal CLint at 20 µM (in vitro): 47 µL/min/mg
- AUMC (Mus musculus [16]): 956 ng·h²/mL
- bioavailability [17]: 6.78%
- MRT [18]: 83.1 min
- Kp at 4 h [19]: 1.94
- Activity (Mus musculus [20]): Toxic
- Activity (Vibrio harveyi): 25
- Kp at 5 min [21]: 1.13
- MRT [22]: 73.8 min

SMILES: Cc1cccc(C)c1OCCOCCN[C@H](C)CO
- Activity (Mus musculus [23]): inactive
- Activity (Rattus norvegicus [24]): inactive
- Activity (Rattus norvegicus [25]): inactive
- inhibition [26]: -4.2%
- Activity (Mus musculus [27]): Active
